# From PubChem BioAssay
# Only some compounds are listed: those with a hit (about 2.3% of all), similar ones and a draw of the others.
# Arrestin-AP2 inh: inhibitors of human beta-arrestin and AP2 interaction; FITC-arrestin peptide / GST-AP2 beads, flow cytometry; AP2 beta2 appendage carries R879A mutation; inhibition, % at 10 µM; hit rate 0.31% among 340,000; AID 504490;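 active means inhibition above a set limit, near 3 SD of compounds lacking own fluorescence, cut at about 54% in these data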;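 further: plate controls were DMSO wells for no effect and 5 µM unlabelled arrestin peptide for full effect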
#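 Test system: GST-tagged AP2 beta2-adaptin appendage (R879A) on 4 µm glutathione beads; also added: fluorescein-tagged arrestin peptide at 50 nM final; timing: 12 min plus 1 h, RT; signal: flow cytometry, FL1 (488/535 nm); read-out: percent drop in bead-associated FITC signal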
# N-glyco inh: blocks N-linked glycosylation in D54 reporter cells. D54 ERlucT glycosylation luciferase reporter, 24 h; percent of 100 nM tunicamycin response. reporter increase, % at 12.5 µM. hit rate 0.23% among 360,000;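 active means mean luciferase reporter signal, scaled so untreated is 0 and the glycosylation-blocking control 100, at or above a set limit in every replicate; inconclusive means mean reaches the limit but not every replicate does; inactive means mean below the limit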;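 further: luciferase carries N-glycosylation sites so blocking glycosylation raises the light; 0% = median of neutral control wells and 100% = median of 100 nM tunicamycin wells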
# PfHsp90 set2: reduces growth (ATP signal) of yeast expressing P. falciparum Hsp90 | S. cerevisiae expressing PfHsp90, BacTiter-Glo ATP, 48 h; yeast lacking PDR1 and PDR3 efflux regulators | inhibition, % at 9.4 µM | hit rate 0.32% among 310,000 | AID 504621;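 active means every replicate shows inhibition above about 80%, whatever the replicate mean, limit read from the data; inconclusive means mean inhibition reaches the set limit but some replicate falls short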;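 further: 0% = DMSO neutral controls and 100% = 20 µM radicicol positive controls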
# Rtt109 Vps75: blocks Candida albicans Rtt109/Vps75 acetyltransferase activity; Q5AAJ8; purified Rtt109/Vps75, ThioGlo CoA-SH fluorescence, 4 h; inhibition, % at 34.9 µM; hit rate 0.16% among 330,000; AID 540336;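 active means inhibition of at least 50% in every replicate; inconclusive means best replicate reaches 50% inhibition but some replicates fall short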
# Target sequence (Q5AAJ8 whole entry, looked up): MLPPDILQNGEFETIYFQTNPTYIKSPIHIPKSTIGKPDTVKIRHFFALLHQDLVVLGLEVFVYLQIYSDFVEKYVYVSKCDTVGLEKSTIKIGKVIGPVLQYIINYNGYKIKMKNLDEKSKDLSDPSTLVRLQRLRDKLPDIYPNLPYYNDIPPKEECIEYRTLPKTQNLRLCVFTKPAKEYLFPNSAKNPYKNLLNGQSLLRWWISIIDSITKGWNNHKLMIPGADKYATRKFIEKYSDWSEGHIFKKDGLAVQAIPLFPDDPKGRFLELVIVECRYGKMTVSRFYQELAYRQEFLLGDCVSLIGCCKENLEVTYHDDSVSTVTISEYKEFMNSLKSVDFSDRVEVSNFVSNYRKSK
# Env fusion inh: inhibitors of HIV Env-mediated cell fusion; HeLa-JRFL Env/CEM21 cell fusion, luciferase; inhibition, % at 12.3 µM; hit rate 1.1% among 360,000; AID 651610;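 active means mean replicate inhibition score of at least 50 and every replicate individually at or above 50; inconclusive means only one of the two criteria met; inactive means mean below 50 and not all replicates reaching 50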;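 further: 0% = plate neutral controls and 100% = maraviroc near 300 nM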
# PAX8 inh HTS: inhibitors of PAX8 transcriptional activity in RMG-I cells | RMG-I TPO-luciferase reporter, SteadyGlo, 24 h | inhibition, % at 12.6 µM | hit rate 1.2% among 360,000;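 active means mean replicate inhibition at least 60% with every replicate also reaching 60%; inconclusive means only one of the two criteria is met; inactive means mean below 60% and not all replicates reaching 60%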;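 further: luciferase light reporting Pax8 driven TPO promoter activity; plate controls were median of neutral control wells for no effect and mitoxantrone controls for full effect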
# The depositor's hits bear a star; u = inconclusive; x = no result given; + = active, no number; [ ] = dose if it differs, or a comment.
SMILES,Arrestin-AP2 inh,N-glyco inh,PfHsp90 set2,Rtt109 Vps75,Env fusion inh,PAX8 inh HTS
CO[C@@H]1CN(C)C(=O)c2ccc(NC(=O)Nc3cc(F)ccc3F)cc2OC[C@H](C)N(C(=O)c2cnccn2)C[C@@H]1C,x,x,x,x,-3.1[16.7 µM],x
COc1ccc(OC)c(/C=N/NC(=O)c2cc3c(OC)cccc3[nH]2)c1,5.5,-6.0,1.8,13.5,0.9,34.3
N#CC(C#N)=C1C=CC=CN1/C(=C\c1ccco1)C(=O)c1ccc(Br)cc1,-6.8,-12.4,13.4,2.5,-286.9,102.4*
Cc1ccc(NC(=O)c2ccccc2)cc1,0.8,-4.8,x,-23.5,-126.2,-148.7
CC(=O)N(C)C[C@@H]1Oc2ncc(C#Cc3ccccc3)cc2C(=O)N([C@@H](C)CO)C[C@H]1C,x,x,x,x,5.4[16.7 µM],x
Nc1nc(N)nc(-c2cc(O)ccc2O)n1,3.2,-6.7,-2.2,0.0,52.7,-19.2
O=C(Nc1ccn(Cc2ccccc2F)n1)c1ccc(COc2ccccc2Cl)cc1,-3.1,-6.2,18.9,-1.7,59.5*,x
O=C(Nc1ccc(F)c(Cl)c1)Nc1cnccn1,17.2,1.9,11.7,-3.1,-16.5,-18.8
CC(=O)NC(=C(Cl)Cl)S(=O)(=O)c1ccccc1,18.5,u,21.8,25.8,-94.7,18.1
COc1ccc(-c2c(-c3cc(OC)c(OC)c(OC)c3)noc2C)cn1,-0.8,29.7*,7.7,2.4,x,x
C/C(=N\NC(=O)c1cccc2ccccc12)c1ccccn1,-7.7,-15.1,2.3,0.6,19.0,65.4*
Oc1ccccc1N=Nc1nc(-c2ccccc2)c(-c2ccccc2)[nH]1,2.6,-10.1,106.4*,6.4,x,x
Cc1ccc(-c2ccc([C@@H]3[C@@H](CO)N4CCCCN(C(=O)c5ccc(F)cc5)C[C@H]34)cc2)cc1,x,x,x,x,x,3.3
CC(C)c1ccc(/C=C/C2=NNC(=O)CC2)cc1,34.7,4.0,11.5,-1.8,36.5,-62.0
C=CCNc1nc(C(=O)OCC(=O)c2ccc(F)cc2)cs1,23.3,0.3,-13.6,-0.9,-8.8,x
C[C@@H]1CN([C@H](C)CO)C(=O)c2cccc(NS(=O)(=O)c3ccc(Cl)cc3)c2O[C@H]1CN(C)C(=O)Nc1ccc(F)cc1,x,x,x,x,21.4[16.7 µM],-4.6
NC(CCc1ccccc1)c1csc(NC(=O)Nc2cccc(C(F)(F)F)c2)n1 (centres undefined),x,-4.4,x,x,55.2*,-1.3
COc1ccccc1NC(=O)N1CCCCN2[C@H](C1)[C@@H](c1ccc(-c3ccccc3)cc1)[C@@H]2CO,x,x,x,x,x,-22.7
COCCNC(=O)C(c1ccc(F)cc1)N(Cc1ccccc1)C(=O)CCC(=O)Nc1ccccn1 (centres undefined),25.7,1.7,16.4,-3.6,6.1,2.9
CN(C[C@H](Cc1ccccc1)N(C[C@H](Cc1ccccc1)N(CCc1cc(C(F)(F)F)cc(C(F)(F)F)c1)N=O)N=O)N=O,-5.0,-12.0,-31.4,-1.9,56.1*,-12.9
Cc1noc(NS(=O)(=O)c2ccc(N/C=C/C(=O)c3cccnc3)cc2)c1C,6.7,0.1,x,72.5*,x,x
CC(C)NC(=O)Nc1ccc2c(c1)C(=O)N([C@H](C)CO)C[C@H](C)[C@@H](CN(C)C(=O)Nc1cccc3ccccc13)OCCCC[C@H](C)O2,x,x,x,x,25.7[16.7 µM],19.7
COc1ccc(CN(C)C[C@@H]2Oc3ccc(NC(=O)Cn4cnnn4)cc3C(=O)N([C@H](C)CO)C[C@H]2C)cc1,x,x,x,x,-15.3[16.7 µM],-9.3
CCOC(=O)c1ccc(NC2c3ncccc3C(=O)N2Cc2ccc(F)cc2)cc1 (centres undefined),-4.5,3.0,x,-0.1,93.3*,x
O=C(NS(=O)(=O)c1ccc(Cl)cc1)c1ccccc1,5.5,0.7,0.8,-7.2,12.7,14.9
SMILES,Arrestin-AP2 inh,N-glyco inh,PfHsp90 set2,Rtt109 Vps75,Env fusion inh,PAX8 inh HTS
C[C@H]1CN([C@@H](C)CO)S(=O)(=O)c2ccc(C#CC3CCCC3)cc2O[C@H]1CN(C)C(=O)c1cccc(F)c1,x,x,x,x,35.5[16.7 µM],x
Fc1ccc2c(-c3cccc(C(F)(F)F)c3)c(-c3ccccc3)ncc2c1,22.4,-4.4,x,5.6,69.4*,-15.3
CC(C)c1ccc(N(C(=O)c2csnn2)C(C(=O)NC2CCCC2)c2ccncc2)cc1 (centres undefined),25.4,0.5,-11.9,15.5,76.6*,-2.8
O=C(CCSc1nnc(-c2ccncc2)o1)Nc1ccc(Cl)cc1,-15.4,1.9,96.4*,-1.3,-23.9,10.4
COc1ccc(Nc2nc(N)nc(CCl)n2)cc1,-0.1,2.4,-0.7,-2.2,1.3,100.8*
BrC(=C\c1ccccc1)/C=N/n1cnnc1,17.3,12.1,20.1,-3.8,-180.5,95.3*
COCC(=O)Nc1ccc2c(c1)C(=O)N(C)[C@H]1CC[C@@H](CC(=O)NCc3ccccc3Cl)O[C@@H]1CO2,x,x,x,x,3.5[16.7 µM],59.3
COc1ccc2c3c([nH]c2c1)[C@H](CO)N(Cc1ccncc1)CC31CCN(C(=O)Cc2ccncc2)CC1,x,x,x,x,x,9.7
C[C@H](CO)N1C[C@H](C)[C@@H](CN(C)Cc2ccccc2)Oc2ccc(NC(=O)Nc3ccc(F)cc3)cc2C1=O,x,x,x,x,-3.1[16.7 µM],-26.8
O=C(c1cn(Cc2ccccc2)nc1-c1ccccc1)N1CCN(c2ccccn2)CC1,-9.2,50.9*,4.9,3.2,-47.2,13.7
O=C(c1cccnc1)N1C[C@@H]2[C@H](c3ccccc31)[C@H](CO)N2C(=O)C1CCOCC1,x,x,x,x,x,-10.3
CCn1ncc(C2=NOC(C(=O)Nc3ccc(C)cc3)C2)c1C (centres undefined),24.4,-0.9,-56.6,3.9,42.0*,15.4
COc1cccc(/C=N/NC(=O)c2cc3c(OC)c(OC)ccc3[nH]2)c1OC,1.5,19.9,15.1,8.6,42.3,1.8
CN(C)CCNc1ccc(CO)c2sc3ccc(O)cc3c(=O)c12,17.7,-7.3,-7.6,6.0,-84.3,95.8*
COc1ccc(CCNc2ccc(C(CC(N)=O)NC(=O)Cc3ccc(Br)cc3)cc2[N+](=O)[O-])cc1 (centres undefined),-5.0,-0.1,-4.8,-1.3,74.5*,17.6
CN(C)CC(=O)Nc1ccc2c(c1)[C@H]1C[C@@H](CC(=O)NCCc3ccccc3)O[C@H](CO)[C@H]1O2,x,x,x,x,59.8*[16.7 µM],1.8
COc1ccc(-n2c(-c3ccc(Br)cc3)nc(=S)c3c2CCCC3)cc1,24.6,-1.9,17.3,0.9,x,x
O=C(Nc1cc(-c2nc3ccccc3s2)ccc1Cl)c1ccc2c(c1)OCO2,6.4,4.0,-16.3,2.5,x,x
COc1ccc(C(=O)Nc2cc(OC)c(NC(=O)c3ccco3)cc2OC)cc1,2.1,4.0,-19.3,57.3*,-10.3,x
